Consider one molecule from ChEMBL document CHEMBL1140127, “Enantiomeric propanolamines as selective N-methyl-D-aspartate 2B receptor antagonists” (J Med Chem, 2008).

pIC50: −log10 of the molar value. Activity calls are given as the source filed them.

Series [1] can be described thus: Inhibition of sodium channel. The procedure, abridged: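 Rat cortical neurons cultured from E17 embryos and recorded at 5–10 days by whole-cell patch clamp at 23 °C. Holding −60 mV with 100 ms steps, in the presence of bicuculline, CNQX and DL-APV. Tetrodotoxin-sensitive Na+ current measured at −10 mV; mean compared by paired t test.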
Series [2] has as its target Adrenergic receptor alpha-2 (Rattus norvegicus, UniProt P22086+P19328+P22909). In words: Binding affinity to alpha2 adrenergic receptor in rat brain. The format is tissue-based.
Series [3] deals with Sodium-dependent dopamine transporter (Homo sapiens, UniProt Q01959). In words: Binding affinity to dopamine transporter.
Series [4] deals with Sodium-dependent noradrenaline transporter (Homo sapiens, UniProt P23975). Nature of the series: Binding affinity to norepinephrine transporter.
The test system of series [5] is Mus musculus. In words: Neuroprotective effect against middle cerebral artery occlusion-induced transient focal ischemia in C57BL/6 mouse at 30 mg/kg, ip administered 30 mins before occlusion. The format is functional. The note with it: route intraperitoneal. The procedure, abridged:
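Male C57BL/6 mice, 3–5 months, under 2% isoflurane at 37 °C. Left MCA occluded with an intraluminal suture for 30 min, confirmed by laser Doppler flow below 20%. Injection ip (10 mL/kg) given 30 min before occlusion. After 24 h, brains cut into 2 mm sections and stained with 2% TTC; infarct volume thresholded and edema-corrected. Operator blinded; Mann–Whitney test.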

The next series concerns Rattus norvegicus. In words: Anticonvulsant activity in Sprague-Dawley rat assessed as inhibition of electroshock-induced tonic hind limb extension at 30 mg/kg, ip administered 30 mins before electroshock. The format is functional, organism-based. On the set-up: dose 30 mg/kg. The note with it: Hindlimb. The procedure, abridged:
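Male Sprague–Dawley rats, 100–125 g, with 1% lidocaine dropped into each conjunctiva before maximal electroshock. Compound given ip in DMSO 30 min before the stimulus. Tested on three consecutive days: untreated on days 1 and 3, compound on day 2. Duration of tonic hind limb extension scored visually. Vehicle served as negative control and carbamazepine 60 mg/kg as positive control. ANOVA with Bonferroni post hoc test.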

The test system of series [6] is Mus musculus. In words: Effect on motor coordination in mouse at 30 mg/kg, ip administered 20 mins prior to test after 5 days by rotarod test. The format is ADME, organism-based. More on the design: dose 30 mg/kg, route intraperitoneal. The note with it: in vivo, 120 h. The procedure, abridged: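 Accelerating rotorod: mice held 10 s at 5 rpm, then accelerated from 5 to 35 rpm over 5 min; latency to fall recorded by light sensor. Four trials per day for 5 days, 25 min between trials. On day 5, mice were randomized and given a 5 mL/kg ip injection in 25% DMSO/75% saline 20 min before the first trial. Operator blinded; ANOVA with Dunnett's post hoc test.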

A short description of series [7]: Ratio of drug level in rat brain to plasma by LC-MS/MS analysis. It is filed as ADME. The essentials: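 Rats (n = 3 per dose) received a 4 mg/kg single iv bolus via the tail vein or 30 mg/kg ip, in 2% dimethyl acetamide/98% 5% 2-hydroxypropyl cyclodextrin, after an overnight fast. Plasma was taken at 5–240 min. Brain was homogenized in 50 mM phosphate buffer. Samples were extracted with 5 volumes of cold acetonitrile and read by LC-MS/MS (MRM) against a standard curve.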

The nature of series [8]: Protein binding in human plasma. It is filed as ADME, cell-free. The note with it: read-out: PPB (converted).
For series [9], the target named is Sodium-dependent serotonin transporter (Homo sapiens, UniProt P31645). In words: Binding affinity to serotonin transporter.
Series [10] addresses Glutamate NMDA receptor; Grin1/Grin2b (Rattus norvegicus, UniProt P35439+Q00960). Nature of the series: Inhibition of rat recombinant NR1/NR2B receptor expressed in Xenopus oocytes assessed as inhibition of glutamate and glycine-induced evoked current by two electrode voltage clamp method. The format is cell-based, Oocyte.
Series [11] deals with Glutamate NMDA receptor; Grin1/Grin2a (Rattus norvegicus) (UniProt P35439+Q00959). Nature of the series: Inhibition of rat recombinant NR1/NR2A receptor expressed in Xenopus oocytes assessed as inhibition of glutamate and glycine-induced evoked current at 3uM by two electrode voltage clamp method. The format is cell-based. The conditions noted are these: Oocyte.
For series [12], the target named is Ionotropic glutamate receptor NMDA 1/2D (Rattus norvegicus) (UniProt P35439+Q62645). Nature of the series: Inhibition of rat recombinant NR1/NR2D receptor expressed in Xenopus oocytes assessed as inhibition of glutamate and glycine-induced evoked current at 3uM by two electrode voltage clamp method. The note with it: Oocyte. The format is cell-based.
Series [13] addresses Glutamate receptor 2 (Rattus norvegicus) (UniProt P19491). In words: Inhibition of rat recombinant GluR2/GluR3 expressed in Xenopus oocytes assessed as inhibition of kainate-induced evoked current at 3 uM by two electrode voltage clamp method. The note with it: Oocyte. The format is cell-based. The procedure, abridged:
(§1)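 Xenopus oocytes injected with 5–10 ng rat receptor cRNA and kept in Barth's solution at 18 °C. Two-electrode voltage clamp at −40 mV and 23 °C, 2–7 days after injection, in 90 NaCl/1 KCl/10 HEPES/0.5 BaCl2 mM at pH 7.3 or 7.6. Agonists: 50 μM kainate for GluR3, GluR4 and GluR2/3; 3 nM domoate for GluR6; 100 μM AMPA for GluR6/KA1. Current expressed as % of control; paired t test.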
For orientation: In two-electrode clamp one electrode senses voltage and the other passes current.

Series [14] concerns the target Glutamate receptor ionotropic, kainate 2 (Rattus norvegicus) (UniProt P42260). In words: Inhibition of rat recombinant GluR6 expressed in Xenopus oocytes assessed as inhibition of domoate-induced evoked current at 3 uM by two electrode voltage clamp method. The format is cell-based. The conditions noted are these: Oocyte. The essentials: as §1
Series [15] has the same target. In words: Inhibition of rat recombinant GluR6/KA1 expressed in Xenopus oocytes assessed as inhibition of AMPA-induced evoked current at 3 uM by two electrode voltage clamp method. It is filed as cell-based. The note with it: Oocyte. The procedure, abridged:
as §1

The species entered for series [16] is Mus musculus. In words: Inhibition of mouse NR2B(deltaATD) mutant receptor.

Glutamate receptor ionotropic, kainate 2 (Rattus norvegicus), sequence (P42260 whole entry): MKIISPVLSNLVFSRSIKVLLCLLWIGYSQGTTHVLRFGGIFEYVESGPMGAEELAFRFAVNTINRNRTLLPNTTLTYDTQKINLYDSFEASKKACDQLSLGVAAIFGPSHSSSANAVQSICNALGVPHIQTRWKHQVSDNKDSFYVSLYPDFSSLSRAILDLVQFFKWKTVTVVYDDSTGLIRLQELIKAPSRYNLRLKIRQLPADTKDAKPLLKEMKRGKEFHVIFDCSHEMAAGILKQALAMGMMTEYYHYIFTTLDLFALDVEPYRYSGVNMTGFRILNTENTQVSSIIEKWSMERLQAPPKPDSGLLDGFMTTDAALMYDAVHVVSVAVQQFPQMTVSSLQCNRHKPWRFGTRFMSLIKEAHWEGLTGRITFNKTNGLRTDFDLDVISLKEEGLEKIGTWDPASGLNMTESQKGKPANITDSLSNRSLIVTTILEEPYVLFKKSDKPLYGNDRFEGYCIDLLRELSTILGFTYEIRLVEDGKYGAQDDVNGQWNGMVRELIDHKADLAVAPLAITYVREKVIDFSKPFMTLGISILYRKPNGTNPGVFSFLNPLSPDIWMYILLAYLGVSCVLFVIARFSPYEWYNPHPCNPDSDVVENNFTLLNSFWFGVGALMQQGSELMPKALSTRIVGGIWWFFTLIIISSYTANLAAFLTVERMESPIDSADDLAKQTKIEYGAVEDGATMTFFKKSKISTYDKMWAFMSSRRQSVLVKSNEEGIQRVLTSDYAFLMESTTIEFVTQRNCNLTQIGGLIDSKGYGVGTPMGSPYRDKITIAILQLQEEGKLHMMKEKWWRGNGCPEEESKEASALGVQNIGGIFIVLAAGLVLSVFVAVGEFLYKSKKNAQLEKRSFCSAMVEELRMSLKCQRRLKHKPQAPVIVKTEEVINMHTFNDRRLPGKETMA
Glutamate NMDA receptor; Grin1/Grin2b, sequence (Q00960 whole entry, other chains not shown): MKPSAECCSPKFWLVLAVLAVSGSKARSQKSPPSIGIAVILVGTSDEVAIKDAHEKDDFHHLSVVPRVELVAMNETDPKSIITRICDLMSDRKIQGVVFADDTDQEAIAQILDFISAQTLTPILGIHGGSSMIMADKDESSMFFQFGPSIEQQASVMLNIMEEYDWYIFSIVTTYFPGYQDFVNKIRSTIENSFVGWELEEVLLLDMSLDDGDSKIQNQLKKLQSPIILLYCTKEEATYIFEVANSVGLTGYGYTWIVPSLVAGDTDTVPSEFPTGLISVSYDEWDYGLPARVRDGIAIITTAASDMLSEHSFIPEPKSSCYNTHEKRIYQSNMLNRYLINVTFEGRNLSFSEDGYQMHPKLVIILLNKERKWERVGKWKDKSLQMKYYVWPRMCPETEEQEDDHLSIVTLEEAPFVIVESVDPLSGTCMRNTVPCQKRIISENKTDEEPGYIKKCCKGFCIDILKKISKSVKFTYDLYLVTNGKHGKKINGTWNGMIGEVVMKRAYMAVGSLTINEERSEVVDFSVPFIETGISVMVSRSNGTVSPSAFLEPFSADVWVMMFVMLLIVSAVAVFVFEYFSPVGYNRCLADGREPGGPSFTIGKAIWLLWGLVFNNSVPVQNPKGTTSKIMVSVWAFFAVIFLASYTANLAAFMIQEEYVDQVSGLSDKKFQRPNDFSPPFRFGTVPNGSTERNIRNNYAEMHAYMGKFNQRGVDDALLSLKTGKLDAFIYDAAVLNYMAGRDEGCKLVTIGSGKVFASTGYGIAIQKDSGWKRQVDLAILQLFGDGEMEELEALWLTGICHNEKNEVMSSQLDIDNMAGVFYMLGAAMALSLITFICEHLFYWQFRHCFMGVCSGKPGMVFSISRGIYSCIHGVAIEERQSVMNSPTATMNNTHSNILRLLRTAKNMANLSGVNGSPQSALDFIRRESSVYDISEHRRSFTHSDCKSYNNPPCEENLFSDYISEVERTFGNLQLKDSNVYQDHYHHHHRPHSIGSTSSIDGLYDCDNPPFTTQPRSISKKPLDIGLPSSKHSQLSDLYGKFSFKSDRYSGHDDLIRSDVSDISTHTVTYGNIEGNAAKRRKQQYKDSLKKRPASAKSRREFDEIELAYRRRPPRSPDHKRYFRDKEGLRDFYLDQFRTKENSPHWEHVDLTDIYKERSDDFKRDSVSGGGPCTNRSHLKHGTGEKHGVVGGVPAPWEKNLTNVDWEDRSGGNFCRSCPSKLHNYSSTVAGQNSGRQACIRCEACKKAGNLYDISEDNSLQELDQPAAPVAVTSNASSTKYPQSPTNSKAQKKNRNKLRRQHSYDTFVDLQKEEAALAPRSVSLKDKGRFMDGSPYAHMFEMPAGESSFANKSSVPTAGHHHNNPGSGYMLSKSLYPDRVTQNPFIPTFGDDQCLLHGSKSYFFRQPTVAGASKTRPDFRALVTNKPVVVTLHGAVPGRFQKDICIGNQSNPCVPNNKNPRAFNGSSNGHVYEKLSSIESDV
Sodium-dependent serotonin transporter, sequence (P31645 whole entry): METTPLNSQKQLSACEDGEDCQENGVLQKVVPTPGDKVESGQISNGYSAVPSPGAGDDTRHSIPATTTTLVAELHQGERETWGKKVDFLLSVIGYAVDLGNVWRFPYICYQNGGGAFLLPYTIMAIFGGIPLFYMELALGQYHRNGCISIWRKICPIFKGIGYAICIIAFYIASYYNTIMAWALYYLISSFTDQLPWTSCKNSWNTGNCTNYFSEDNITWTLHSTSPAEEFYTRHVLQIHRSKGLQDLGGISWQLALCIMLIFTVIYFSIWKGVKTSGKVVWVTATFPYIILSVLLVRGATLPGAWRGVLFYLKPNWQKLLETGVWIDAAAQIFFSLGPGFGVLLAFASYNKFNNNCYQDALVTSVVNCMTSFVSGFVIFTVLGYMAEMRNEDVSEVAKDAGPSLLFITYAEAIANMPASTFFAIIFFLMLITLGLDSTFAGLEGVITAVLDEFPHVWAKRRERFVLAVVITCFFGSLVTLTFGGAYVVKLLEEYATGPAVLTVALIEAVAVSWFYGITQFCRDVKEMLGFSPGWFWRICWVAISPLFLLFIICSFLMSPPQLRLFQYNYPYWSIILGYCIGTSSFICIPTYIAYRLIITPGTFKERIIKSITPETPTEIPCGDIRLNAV
Sodium-dependent dopamine transporter, sequence (Q01959 whole entry): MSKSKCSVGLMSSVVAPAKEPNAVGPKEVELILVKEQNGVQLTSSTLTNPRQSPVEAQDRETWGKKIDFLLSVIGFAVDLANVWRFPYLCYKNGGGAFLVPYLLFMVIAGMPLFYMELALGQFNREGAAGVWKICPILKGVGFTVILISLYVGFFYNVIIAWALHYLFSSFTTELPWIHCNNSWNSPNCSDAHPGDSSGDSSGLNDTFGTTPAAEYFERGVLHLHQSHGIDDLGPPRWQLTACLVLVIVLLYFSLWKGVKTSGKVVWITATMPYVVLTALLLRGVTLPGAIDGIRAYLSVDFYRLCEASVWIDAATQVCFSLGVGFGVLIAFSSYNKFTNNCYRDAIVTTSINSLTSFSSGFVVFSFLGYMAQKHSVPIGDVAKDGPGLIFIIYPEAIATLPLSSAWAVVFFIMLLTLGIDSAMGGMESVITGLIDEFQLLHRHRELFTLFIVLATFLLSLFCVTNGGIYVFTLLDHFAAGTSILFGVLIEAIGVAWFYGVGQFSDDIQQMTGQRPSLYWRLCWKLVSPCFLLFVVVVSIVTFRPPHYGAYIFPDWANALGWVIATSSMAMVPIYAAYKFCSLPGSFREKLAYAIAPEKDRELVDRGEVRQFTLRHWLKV
Glutamate receptor 2 (Rattus norvegicus), sequence (P19491 whole entry): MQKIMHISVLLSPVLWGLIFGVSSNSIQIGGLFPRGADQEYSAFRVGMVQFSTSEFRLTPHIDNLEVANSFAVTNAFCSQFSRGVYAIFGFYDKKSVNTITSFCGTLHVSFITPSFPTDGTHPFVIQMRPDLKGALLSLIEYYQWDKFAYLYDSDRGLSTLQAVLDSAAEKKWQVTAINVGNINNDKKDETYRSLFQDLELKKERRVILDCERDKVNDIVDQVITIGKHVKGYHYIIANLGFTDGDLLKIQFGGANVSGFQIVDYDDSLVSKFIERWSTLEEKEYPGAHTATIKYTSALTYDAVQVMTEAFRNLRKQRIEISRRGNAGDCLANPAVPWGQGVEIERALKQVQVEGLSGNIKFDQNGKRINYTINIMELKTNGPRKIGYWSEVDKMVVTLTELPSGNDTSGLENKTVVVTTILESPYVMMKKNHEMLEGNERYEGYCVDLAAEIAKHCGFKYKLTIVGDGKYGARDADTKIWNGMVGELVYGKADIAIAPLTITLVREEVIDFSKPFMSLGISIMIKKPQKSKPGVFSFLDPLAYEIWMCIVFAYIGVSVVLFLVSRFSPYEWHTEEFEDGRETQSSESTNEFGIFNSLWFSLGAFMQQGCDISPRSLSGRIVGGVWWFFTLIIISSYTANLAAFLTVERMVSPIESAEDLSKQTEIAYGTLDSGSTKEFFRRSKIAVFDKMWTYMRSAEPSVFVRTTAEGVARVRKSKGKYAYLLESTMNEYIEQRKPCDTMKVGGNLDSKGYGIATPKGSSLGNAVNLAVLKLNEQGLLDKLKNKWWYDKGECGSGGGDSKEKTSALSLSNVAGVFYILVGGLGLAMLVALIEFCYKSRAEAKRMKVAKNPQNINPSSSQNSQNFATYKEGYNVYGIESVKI

Take `CS(=O)(=O)Nc1ccc(OC[C@@H](O)CNCCc2ccc(Cl)c(Cl)c2)cc1`: the pIC50 (usually the negative decadic logarithm of the IC50, by convention in mol/L) is below 5.30 in series [1]; 6.30 in series [3]; 6.30 in series [4]; below 5.52 in series [9]; 7.30 in [10]. Besides, in series [2], the concentration for half-maximal inhibition (IC50) (commonly the concentration needed to halve the response being measured) is above 3000 nM. Moreover, the Activity is on record as above 30% in the series on Mus musculus [5] and “Non-toxic” in the series with Mus musculus [6]. In addition, the outcome (in the series on Rattus norvegicus; in series [11]; in series [12]; in series [13]; in series [14]; in series [15]) was inactive. In the series listed under Mus musculus [16], the result was inactive. For the same molecule, the Ratio in series [7] is given as below 0.05. In series [8], the fraction unbound was 0.02.
